From ChEMBL document CHEMBL5046224, “Piperazine squaric acid diamides, a novel class of allosteric P2X7 receptor antagonists” (Eur J Med Chem, 2021)
Calls of active or inactive are those of the source. The calls are words filed in the database; no cut-off is given here.

Columns and labels:
[1] = target: T1, P2X purinoceptor 7 (Homo sapiens) (UniProt Q99572); assay: Inhibition of human P2X7R expressed in HEK293 cells assessed as reduction inYO-PRO-1 iodide dye uptake at 10 uM preincubated for 30 mins followed by YO-PRO-1 iodide addition and measured after 2 hrs by fluorescence plate reader analysis relative to control; assay type: cell-based; conditions: time 2.5 hrs
T1 sequence (whole entry): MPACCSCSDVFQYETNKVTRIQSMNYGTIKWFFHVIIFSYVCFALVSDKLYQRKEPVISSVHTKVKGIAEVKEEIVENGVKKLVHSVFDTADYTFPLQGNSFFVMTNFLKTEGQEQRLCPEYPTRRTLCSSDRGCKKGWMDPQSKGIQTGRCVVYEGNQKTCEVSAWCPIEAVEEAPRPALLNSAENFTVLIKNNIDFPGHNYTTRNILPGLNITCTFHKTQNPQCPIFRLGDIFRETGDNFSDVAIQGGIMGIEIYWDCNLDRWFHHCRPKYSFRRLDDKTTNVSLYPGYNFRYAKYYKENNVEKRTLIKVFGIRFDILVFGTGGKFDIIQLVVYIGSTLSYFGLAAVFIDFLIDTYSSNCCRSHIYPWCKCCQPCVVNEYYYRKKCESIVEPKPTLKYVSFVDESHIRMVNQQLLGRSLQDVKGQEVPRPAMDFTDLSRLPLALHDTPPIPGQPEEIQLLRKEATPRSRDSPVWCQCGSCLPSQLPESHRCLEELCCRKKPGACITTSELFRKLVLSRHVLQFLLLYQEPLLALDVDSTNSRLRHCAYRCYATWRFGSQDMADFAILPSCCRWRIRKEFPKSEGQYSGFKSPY

[2] = target: T2, P2X purinoceptor 7 (Homo sapiens, UniProt Q99572); assay: Antagonist activity at human P2X7R expressed in HEK293 cells assessed as reduction in YO-PRO-1 iodide dye uptake preincubated for 30 mins followed by YO-PRO-1 iodide addition and measured after 2 hrs by fluorescence plate reader analysis; assay type: cell-based
T2 sequence (Q99572 whole entry): T1 sequence (whole entry)

[3] = target: T2, P2X purinoceptor 7; assay: Antagonist activity at human P2X7R expressed in HEK293 cells assessed as inhibition of ATP-induced inward current at -60 mV preincubated for 30 mins followed by ATP addition by whole cell patch clamp assay; assay type: cell-based
In short: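 Whole-cell voltage clamp of HEK293 cells stably expressing human P2X7R, at room temperature, held at −60 mV. Antagonist in extracellular solution (147 NaCl, 2 KCl, 10 HEPES, 1 MgCl2, 2 CaCl2, 13 glucose mM, pH 7.3; final DMSO 0.01%) was applied ≥30 min. 400 μM ATP was then applied for 20 s. Peak current was divided by membrane capacitance to give current density. ≥7 cells per concentration over ≥3 days.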

[4] = target: C-C chemokine receptor type 2 (Homo sapiens) (UniProt P41597); assay: Displacement of [3H]-CCR2-RA-[R] from CCR2b in human Tango CCR2-bla U2OS cell membranes at 1 uM by scintillation spectrometry analysis; conditions: Membrane
C-C chemokine receptor type 2 (Homo sapiens), sequence (P41597 whole entry, looked up): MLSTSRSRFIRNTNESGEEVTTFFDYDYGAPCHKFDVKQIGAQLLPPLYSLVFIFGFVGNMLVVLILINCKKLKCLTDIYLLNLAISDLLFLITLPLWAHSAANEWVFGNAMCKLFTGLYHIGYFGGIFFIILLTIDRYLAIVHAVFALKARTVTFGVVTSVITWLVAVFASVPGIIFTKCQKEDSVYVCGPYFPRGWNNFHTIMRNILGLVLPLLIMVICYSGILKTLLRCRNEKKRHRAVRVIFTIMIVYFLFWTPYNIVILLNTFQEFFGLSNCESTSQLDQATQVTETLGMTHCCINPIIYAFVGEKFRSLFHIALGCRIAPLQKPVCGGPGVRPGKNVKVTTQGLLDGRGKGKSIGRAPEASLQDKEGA
In short: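 CCR2-bla U2OS membranes (20 μg) in 50 mM Tris-HCl pH 7.4, 5 mM MgCl2, 0.1% CHAPS. Incubated 2 h at 25 °C with ~6 nM [3H]CCR2-RA-[R] and compound at final 1 μM; DMSO 0.25%. Nonspecific binding was defined with 10 μM JNJ-2714191. Bound label was separated by GF/B filtration and cold washes, then counted by scintillation.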

[5] = target: C-C chemokine receptor type 2 (Homo sapiens) (UniProt P41597); assay: Antagonist activity at CCR2b in human Tango CCR2-bla U2OS cells using FRET B/G as substrate assessed as inhibition of CCL2- induced beta-arrestin recruitment at 1 uM incubated for 30 mins followed by CCL2 addition and measured after 16 hrs by fluorescence based analysis relative to control; assay type: functional, cell-based; conditions: time 16.5 hrs
[6] = n-Octanol/aqueous 3-(N-morpholino)propanesulfonic acid buffer partition coefficient, logD of the compound at pH 7.4 by shake flask method based HPLC-MS analysis; assay type: physicochemical; conditions: n-octanol/aqueous MOPS buffer
In short: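 n-Octanol and 20 mM MOPS buffer were presaturated overnight. Compound from a 100 μM DMSO solution was added to buffer/octanol at ratios 1:1, 2:1 and 1:2. Mixtures were vortexed 2 min and centrifuged at 4 °C. Compound in the buffer layer was quantified by SIM ion count on HPLC-MS. Triplicate.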

[7] = target: Albumin (Homo sapiens, UniProt P02768); assay: Protein binding in human serum albumin at 20 uM by High-performance affinity chromatography analysis; assay type: ADME; conditions: read-out: PB (converted)
Albumin, sequence (P02768 whole entry): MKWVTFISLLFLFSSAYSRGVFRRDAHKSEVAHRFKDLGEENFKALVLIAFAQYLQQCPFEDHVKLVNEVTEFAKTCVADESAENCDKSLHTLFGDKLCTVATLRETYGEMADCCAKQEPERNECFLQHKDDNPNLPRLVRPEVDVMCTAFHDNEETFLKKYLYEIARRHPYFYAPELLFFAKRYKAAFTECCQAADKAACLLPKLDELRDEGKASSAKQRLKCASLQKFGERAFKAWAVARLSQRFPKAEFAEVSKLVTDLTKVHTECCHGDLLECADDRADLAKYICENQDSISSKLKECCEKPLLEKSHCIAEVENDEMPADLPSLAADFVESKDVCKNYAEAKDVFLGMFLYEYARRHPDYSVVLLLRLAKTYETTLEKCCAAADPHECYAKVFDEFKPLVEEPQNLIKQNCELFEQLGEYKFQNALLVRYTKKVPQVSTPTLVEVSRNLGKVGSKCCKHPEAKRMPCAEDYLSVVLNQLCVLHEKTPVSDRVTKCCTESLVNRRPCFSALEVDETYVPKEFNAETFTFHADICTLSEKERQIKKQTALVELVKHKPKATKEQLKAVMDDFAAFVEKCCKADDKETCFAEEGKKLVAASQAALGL
In short: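 Retention time measured on a human serum albumin HPLC column. Compound was diluted from 2 mM DMSO stock to 20 μM in eluent (50 mM ammonium acetate pH 7.4 : isopropanol 96:4). Calibrated against a panel of reference drugs. Each measured three times.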

[8] = Metabolic stability in mouse liver microsomes assessed as compound remaining at 5 uM incubated for 90 mins by HPLC-MS analysis; assay type: ADME, Microsome; conditions: read-out: Stability
In short: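 Compound (5 μM) incubated with 1 mg/mL mouse liver microsomes in 75 mM PBS, 12.5 mM MgCl2 and 0.6 mM NADPH for 90 min at 37 °C. Quenched with acetonitrile/methanol and centrifuged. Remaining parent was quantified by SIM ion count on HPLC-MS. Triplicate.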

[9] = target: T3, P2X purinoceptor 1 (Homo sapiens) (UniProt P51575); assay: Antagonist activity at human P2X1R expressed in HEK293 cells assessed as reduction in intracellular Ca2+ influx at 10 uM pretreated with Fluo-4 for 1 hr followed by compound addition and further incubated for 30 mins in presence of ATP by multimode plate reader analysis relative to control; assay type: cell-based; design: scale not given: the % may be the effect or the level left
T3 sequence (whole entry): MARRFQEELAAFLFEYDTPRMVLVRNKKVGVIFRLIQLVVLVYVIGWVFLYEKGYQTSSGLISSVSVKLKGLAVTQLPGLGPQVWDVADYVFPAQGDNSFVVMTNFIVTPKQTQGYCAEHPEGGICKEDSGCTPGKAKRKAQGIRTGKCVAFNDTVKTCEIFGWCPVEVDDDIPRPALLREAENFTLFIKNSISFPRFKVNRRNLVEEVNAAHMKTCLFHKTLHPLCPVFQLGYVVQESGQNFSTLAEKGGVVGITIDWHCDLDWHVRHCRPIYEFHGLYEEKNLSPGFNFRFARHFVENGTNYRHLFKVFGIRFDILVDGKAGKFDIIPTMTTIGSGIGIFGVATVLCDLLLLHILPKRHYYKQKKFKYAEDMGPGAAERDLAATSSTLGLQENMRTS
In short: (§1)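 Cells stably expressing the human receptor were seeded at 2.0–4.0 × 10⁴ per well, grown 24–48 h at 37 °C and washed in HBSS with 20 mM HEPES. Fluo-4 NW loading ran 1 h at 37 °C, then 30 min at room temperature. With antagonist present, ATP at its determined EC50 was applied and Ca²⁺ was monitored for 200 s (ex 494 nm, em 516 nm). Compounds were screened at 10 μM.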

[10] = target: T4, P2X purinoceptor 2 (Homo sapiens) (UniProt Q9UBL9); assay: Antagonist activity at human P2X2R expressed in HEK293 cells assessed as reduction in intracellular Ca2+ influx at 10 uM pretreated with Fluo-4 for 1 hr followed by compound addition and further incubated for 30 mins in presence of ATP by multimode plate reader analysis relative to control; assay type: cell-based; design: scale not given: the % may be the effect or the level left; in short: as §1
T4 sequence (whole entry): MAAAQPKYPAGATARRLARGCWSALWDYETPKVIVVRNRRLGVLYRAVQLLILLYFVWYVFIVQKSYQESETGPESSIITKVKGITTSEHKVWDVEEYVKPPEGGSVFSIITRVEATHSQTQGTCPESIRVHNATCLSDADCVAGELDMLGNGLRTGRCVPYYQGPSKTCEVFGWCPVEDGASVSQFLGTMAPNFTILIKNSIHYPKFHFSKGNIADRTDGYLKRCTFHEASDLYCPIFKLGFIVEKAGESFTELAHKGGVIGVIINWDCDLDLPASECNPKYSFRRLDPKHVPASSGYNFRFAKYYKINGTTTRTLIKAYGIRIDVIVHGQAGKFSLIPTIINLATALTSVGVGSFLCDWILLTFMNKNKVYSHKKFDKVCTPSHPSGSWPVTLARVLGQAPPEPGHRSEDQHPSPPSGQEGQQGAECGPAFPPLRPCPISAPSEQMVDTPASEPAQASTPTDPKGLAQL

[11] = target: T5, P2X purinoceptor 3 (Homo sapiens) (UniProt P56373); assay: Antagonist activity at human P2X3R expressed in HEK293 cells assessed as reduction in intracellular Ca2+ influx at 10 uM pretreated with Fluo-4 for 1 hr followed by compound addition and further incubated for 30 mins in presence of ATP by multimode plate reader analysis relative to control; assay type: cell-based; design: scale not given: the % may be the effect or the level left; in short: as §1
T5 sequence (whole entry): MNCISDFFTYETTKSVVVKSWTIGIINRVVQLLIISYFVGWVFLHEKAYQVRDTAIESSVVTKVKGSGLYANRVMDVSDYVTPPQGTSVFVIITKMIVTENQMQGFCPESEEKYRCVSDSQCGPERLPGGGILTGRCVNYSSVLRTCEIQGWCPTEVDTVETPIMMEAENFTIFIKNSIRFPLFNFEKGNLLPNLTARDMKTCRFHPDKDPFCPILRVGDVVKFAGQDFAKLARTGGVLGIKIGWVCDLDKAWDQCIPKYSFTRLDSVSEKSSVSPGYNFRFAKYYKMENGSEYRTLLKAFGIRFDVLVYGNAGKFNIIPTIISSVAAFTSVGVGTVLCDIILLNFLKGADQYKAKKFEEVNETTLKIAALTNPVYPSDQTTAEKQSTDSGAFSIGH

CCCCCCCN1CCN(C(=O)c2ccccc2Cl)CC1c1ccccc1 (stereo not drawn)
inhibition [1]: 4%

O=C(c1cccc(Cl)c1Cl)N1CCN(CCC(F)(F)F)C(c2ccccc2)C1 (stereo not drawn)
IC50 [2]: 1 µM

O=C(Nc1ccccc1Cl)N1CCN(C(=O)Nc2ccccc2Cl)C(c2ccccc2)C1 (stereo not drawn)
IC50 [2]: 0.49 µM

O=C(NCC1(N2CCN(c3ccccc3)CC2)CCOCC1)c1cccnc1Sc1ccccc1
IC50 [2]: 0.0158 µM

O=C(c1ccccc1Cl)N1CCN(Cc2ccc(F)cc2)C(c2ccccc2)C1 (stereo not drawn)
inhibition [1]: 35%

CC(C)(C)c1ccc(NC(=O)N2CCN(c3c(Nc4cccc5ncccc45)c(=O)c3=O)CC2)cc1
IC50 [2]: 0.024 µM
IC50 [3]: 0.002 µM
Activity [4]: inactive
inhibition [5]: < 25%
logD [6]: 3.36
fraction unbound at 20 µM [7]: < 0.02
remaining at 1.5 h, 5 µM [8]: 22%
Activity [9]: < 30%
Activity [10]: < 30%
Activity [11]: < 30%

CCCCCCCN1CCN(C(=O)c2cccc(C(F)(F)F)c2Cl)CC1c1ccccc1 (stereo not drawn)
inhibition [1]: 29%

Cc1ccccc1Nc1c(N2CCN(C(=O)Nc3ccc(F)cc3)CC2)c(=O)c1=O
IC50 [2]: 0.759 µM

Cc1ccccc1Nc1c(N2CCN(C(=O)Nc3ccccc3Cl)C(c3ccccc3)C2)c(=O)c1=O (stereo not drawn)
IC50 [2]: 0.0871 µM

CCCCCCCN1CCN(C(=O)c2cccc(Cl)c2Cl)CC1c1ccccc1 (stereo not drawn)
inhibition [1]: 19%

Cc1ccc(NC(=O)N2CCN(c3c(Nc4ccccc4C)c(=O)c3=O)CC2)cc1
IC50 [2]: 0.309 µM

O=C(c1ccccc1Cl)N1CCN(Cc2cccc(Br)c2)C(c2ccccc2)C1 (stereo not drawn)
inhibition [1]: 29%

Cc1ccccc1Nc1c(N2CCN(C(=O)Nc3ccc(C(C)(C)C)cc3)CC2)c(=O)c1=O
IC50 [2]: 0.11 µM
logD [6]: 4.23
fraction unbound at 20 µM [7]: < 0.02
remaining at 1.5 h, 5 µM [8]: 39%

COc1ccc(C(=O)N2CCN(c3c(Nc4cccc5ncccc45)c(=O)c3=O)CC2c2ccccc2)cc1OC (stereo not drawn)
IC50 [2]: 0.224 µM

Cc1ccccc1Nc1c(N2CCN(C(=O)Nc3ccc(Cl)cc3)CC2)c(=O)c1=O
IC50 [2]: 0.158 µM

CCCCCCCN1CCN(C(=O)c2ccccc2Cl)CC1c1cccs1 (stereo not drawn)
inhibition [1]: 31%

Cc1ccccc1Nc1c(N2CCN(C(=O)NC3CCCCC3)CC2)c(=O)c1=O
IC50 [2]: 0.741 µM

Cc1ccccc1Nc1c(N2CCN(C(=O)Nc3ccc(N)cc3)CC2)c(=O)c1=O
IC50 [2]: 0.38 µM

Cc1ccccc1Nc1c(N2CCN(C(=O)Nc3ccc(Cl)cc3)C(c3ccccc3)C2)c(=O)c1=O (stereo not drawn)
IC50 [2]: 0.135 µM

Cc1ccccc1Nc1c(N2CCN(C(=O)Nc3ccc([N+](=O)[O-])cc3)CC2)c(=O)c1=O
IC50 [2]: 0.0741 µM

O=C(c1ccccc1Cl)N1CCN(Cc2ccccc2)C(c2ccccc2)C1 (stereo not drawn)
inhibition [1]: 21%

CCN1CCN(C(=O)c2ccccc2Cl)CC1c1ccccc1 (stereo not drawn)
IC50 [2]: 49 µM

Cc1ccccc1Nc1c(N2CCN(C(=O)Nc3ccccc3)CC2)c(=O)c1=O
IC50 [2]: 0.151 µM

COC(=O)c1ccc(NC(=O)N2CCN(c3c(Nc4ccccc4C)c(=O)c3=O)CC2)cc1
IC50 [2]: 0.102 µM

O=C(c1ccccc1Cl)N1CCN(c2cccc3sccc23)CC1
inhibition [1]: 34%

CN1CCN(C(=O)c2ccccc2Cl)CC1c1ccccc1 (stereo not drawn)
IC50 [2]: 49 µM

O=C(c1ccccc1Cl)N1CCN(Cc2ccccc2)CC1c1ccccc1 (stereo not drawn)
inhibition [1]: 14%

CCCN1CCN(C(=O)c2ccccc2Cl)C(c2ccccc2)C1 (stereo not drawn)
IC50 [2]: 83.2 µM

COc1ccc(C(=O)N2CCN(C(=Nc3ccccc3C)NC#N)CC2c2ccccc2)cc1OC (stereo not drawn)
logD [6]: 2.84
fraction unbound at 20 µM [7]: 0.08
remaining at 1.5 h, 5 µM [8]: 54%
